Calls of active or inactive are those of the source. The calls are words filed in the database; no cut-off is given here.
Legend:
HepG2 [1] = assay: Inhibition of colony formation in human HepG2 cells at 0.1 to 1 uM incubated for 10 days by crystal violet staining based microscopic method; assay type: functional, cell-based
How it was run: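 Five hundred cells plated per 30 mm dish and left 12 h. Medium with compound was added (0, 0.1, 0.5, 1 µM) or DMSO as negative control, and cells grew 10 days. Colonies were fixed in methanol 15 min, stained with 0.1% crystal violet 15 min, photographed and counted. Colony size was checked by microscope. Relative colony number is mean ± SD of ≥3 independent experiments.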

PLC-PRF-5 [2] = assay: Induction of cell cycle arrest in human PLC/PRF/5 cells assessed as accumulation at S phase at 0.25 uM incubated for 24 hrs by PI staining based flow cytometric analysis (reference value: 42.03%); assay type: functional
PLC-PRF-5 [3] = assay: Induction of cell cycle arrest in human PLC/PRF/5 cells assessed as accumulation at S phase at 0.5 uM incubated for 24 hrs by PI staining based flow cytometric analysis (reference value: 42.03%); assay type: functional
PLC-PRF-5 [4] = assay: Induction of cell cycle arrest in human PLC/PRF/5 cells assessed as accumulation at G1 phase at 1 uM incubated for 24 hrs by PI staining based flow cytometric analysis (reference value: 34.78%); assay type: functional
HepG2 [5] = assay: Induction of cell cycle arrest in human HepG2 cells assessed as accumulation at G2 phase at 0.25 uM incubated for 24 hrs by PI staining based flow cytometric analysis (reference value: 25.55%); assay type: functional
HepG2 [6] = assay: Induction of apoptosis in human HepG2 cells assessed as shrunken chromatin at 0.25 to 1 uM incubated for 24 hrs by Hoechst 33258 dye based fluorescence microscopic method; assay type: functional, cell-based
How it was run: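 About 2 × 10^4 cells per well were plated overnight and treated 24 h with 0, 0.25, 0.5 or 1 µM compound. Cells were fixed in 4% paraformaldehyde for 30 min at room temperature, stained with 20 µg/mL Hoechst 33258 for 20 min at 37 °C, and imaged by fluorescence microscopy.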

PLC-PRF-5 [7] = assay: Induction of apoptosis in human PLC/PRF/5 cells assessed as early apoptotic cells at 0.25 uM incubated for 24 hrs by annexin V staining based cell counting method (reference value: 5.65%); assay type: functional
PLC-PRF-5 [8] = assay: Induction of apoptosis in human PLC/PRF/5 cells assessed as necrotic cells at 0.25 uM incubated for 24 hrs by annexin V staining based cell counting method (reference value: 0.59%); assay type: functional
PLC-PRF-5 [9] = assay: Induction of apoptosis in human PLC/PRF/5 cells assessed as late apoptotic cells at 0.5 uM incubated for 24 hrs by annexin V staining based cell counting method (reference value: 4.81%); assay type: functional
PLC-PRF-5 [10] = assay: Induction of apoptosis in human PLC/PRF/5 cells assessed as necrotic cells at 1 uM incubated for 24 hrs by annexin V staining based cell counting method (reference value: 0.59%); assay type: functional
HepG2 [11] = assay: Induction of apoptosis in human HepG2 cells assessed as live cells at 0.25 uM incubated for 24 hrs by annexin V staining based cell counting method (reference value: 87.35%); assay type: functional
HepG2 [12] = assay: Induction of apoptosis in human HepG2 cells assessed as necrotic cells at 0.25 uM incubated for 24 hrs by annexin V staining based cell counting method (reference value: 3.40%); assay type: functional
HepG2 [13] = assay: Induction of apoptosis in human HepG2 cells assessed as necrotic cells at 0.5 uM incubated for 24 hrs by annexin V staining based cell counting method (reference value: 3.40%); assay type: functional
HepG2 [14] = assay: Induction of apoptosis in human HepG2 cells assessed as early apoptotic cells at 1 uM incubated for 24 hrs by annexin V staining based cell counting method (reference value: 3.60%); assay type: functional
HepG2 [15] = assay: Induction of apoptosis in human HepG2 cells assessed as down regulation of Bcl2 protein expression level incubated for 24 hrs by Western blot analysis; assay type: functional, cell-based
How it was run: (§1)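 Cells were treated 24 h in DMEM with 0, 0.25, 0.5, 1.0 or 1.25 µM compound. Adherent and floating cells were lysed in RIPA on ice and protein measured by BCA. Equal protein was run on 7.5–12.5% SDS-PAGE and transferred to PVDF. Membranes were blocked in 5% milk/PBST, incubated with primary antibody overnight at 4 °C, and detected by ECL.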

PLC-PRF-5 [16] = assay: Induction of apoptosis in human PLC/PRF/5 cells assessed as increase in cytochrome c protein expression level at 0.25 to 1.25 uM incubated for 24 hrs by Western blot analysis; assay type: functional, cell-based; how it was run: as §1
PLC-PRF-5 [17] = assay: Induction of apoptosis in human PLC/PRF/5 cells assessed as upregulation of cleaved caspase 3 protein expression level incubated for 24 hrs by Western blot analysis; assay type: functional, cell-based
How it was run: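 After 24 h exposure (0, 0.25, 0.5, 1.0 and 1.25 µM), adherent plus floating cells collected, lysed in RIPA on ice 30 min, protein quantified by BCA; equal protein run on 7.5–12.5% SDS gels, transferred to PVDF, blocked 30 min in 5% milk/PBST, primary antibody overnight at 4 °C, ECL detection.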

PLC-PRF-5 [18] = assay: Induction of apoptosis in human PLC/PRF/5 cells assessed as upregulation of cleaved PARP protein expression level incubated for 24 hrs by Western blot analysis; assay type: functional, cell-based; how it was run: as §1
PLC-PRF-5 [19] = assay: Antitumour activity against human PLC/PRF/5 cells xenografted in nude mouse assessed as tumour growth inhibition at 10 mg/kg, iv administrated once every 3 days for 4 weeks; assay type: functional, organism-based
How it was run: (§2)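 PLC/PRF/5 xenograft. 2 × 10^7 cells in 0.2 mL saline were injected s.c. into the right forelimb of nude mice. At about 120 mm3, mice were randomized into 3 groups of 6 and dosed i.v. at 10 mg/kg once every three days for 4 weeks. Vehicle was 10% N-methylpyrrolidone/12% Tween-80/78% saline. Volume (a×b²/2) and body weight were recorded daily, and tumors were excised and weighed at the end.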

PLC-PRF-5 [20] = assay: Antitumour activity against human PLC/PRF/5 cells xenografted in nude mouse assessed as reduction in tumour weight at 10 mg/kg, iv administrated once every 3 days for 4 weeks relative to control; assay type: functional; design: scale not given: the % may be the effect or the level left; how it was run: as §2
[21] = Toxicity in nude mouse xenografted with human PLC/PRF/5 cells assessed as change in body weight at 10 mg/kg, iv administrated once every 3 days for 4 weeks; assay type: organism-based; details: in vivo
How it was run: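 Nude mice were inoculated subcutaneously in the right forelimb with 2 × 10⁷ PLC/PRF/5 cells in 0.2 mL saline. At about 120 mm³, mice were randomized into 3 groups of 6. Dosing was i.v. once every three days for 4 weeks, with vehicle 10% N-methylpyrrolidone/12% Tween-80/78% saline. Body weight was recorded daily.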

[22] = Half life in human plasma measured for 5 to 120 mins by LC-MS/MS analysis; assay type: ADME, cell-free
How it was run: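 Compound at an initial 5000 ng/mL was incubated in human plasma at 37 °C. 100 µL aliquots were taken at 0–120 min and extracted with methanol plus tyrosine internal standard, then centrifuged and filtered. Extracts were analysed by LC-MS/MS on a triple-quadrupole instrument with ESI.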

half-life [22]: 2 h
SMILES: C=C1C(=O)[C@]23[C@H](OC(=O)/C=C/c4ccc(OC)cc4)[C@H]1CC[C@H]2[C@@]12CO[C@]3(O)[C@@H](O)[C@@H]1C(C)(C)CC[C@@H]2O
inhibition (HepG2 [1]): Active | Activity (PLC-PRF-5 [2]): 46.59% | Activity (PLC-PRF-5 [3]): 39.83% | Activity (PLC-PRF-5 [4]): 45.41% | Activity (HepG2 [5]): 24.78% | Activity (HepG2 [6]): Active | Activity (PLC-PRF-5 [7]): 9.43% | Activity (PLC-PRF-5 [8]): 0.91% | Activity (PLC-PRF-5 [9]): 18.84% | Activity (PLC-PRF-5 [10]): 0.45% | Activity (HepG2 [11]): 81.95% | Activity (HepG2 [12]): 7.05% | Activity (HepG2 [13]): 5.75% | Activity (HepG2 [14]): 21.8% | Activity (HepG2 [15]): Dose-dependent effect | Activity (PLC-PRF-5 [16]): Active | Activity (PLC-PRF-5 [17]): Dose-dependent effect | Activity (PLC-PRF-5 [18]): Dose-dependent effect | TGI (PLC-PRF-5 [19]): Active | Activity (PLC-PRF-5 [20]): 38.1% | Activity [21]: Non-Toxic

— ChEMBL document CHEMBL4364265, “Oridonin derivatives as potential anticancer drug candidates triggering apoptosis through mitochondrial pathway in the liver cancer cells” (Eur J Med Chem, 2019)
